In ChEMBL document CHEMBL4765483 (J Med Chem, 2021):

Legend:
Conditions in all cases: Cell membrane
[1] = molecular target: T1, Adenosine receptor A3 (Homo sapiens) (UniProt P0DMS8); assay: Displacement of [3H]NECA from adenosine A3 receptor expressed in human HeLa cell membranes at 1 uM incubated for 180 mins by scintillation counting method
T1 sequence (whole entry): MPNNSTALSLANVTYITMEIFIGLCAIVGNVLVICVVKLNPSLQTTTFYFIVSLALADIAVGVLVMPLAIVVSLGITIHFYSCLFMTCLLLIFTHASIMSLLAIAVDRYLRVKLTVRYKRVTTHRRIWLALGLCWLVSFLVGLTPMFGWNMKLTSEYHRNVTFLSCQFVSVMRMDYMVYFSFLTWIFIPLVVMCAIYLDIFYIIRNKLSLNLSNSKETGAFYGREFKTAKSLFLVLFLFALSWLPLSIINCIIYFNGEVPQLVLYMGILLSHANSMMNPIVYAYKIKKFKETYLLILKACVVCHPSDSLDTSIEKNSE
How it was run: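 hA3AR in HeLa membranes (3 pmol/mg protein) with 10 nM [3H]NECA (KD 8.7 nM); nonspecific binding with 100 μM R-PIA; incubated 180 min at 25 °C, washed, filtered, radioactivity counted.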

[2] = molecular target: T2, Adenosine receptor A1 (Homo sapiens) (UniProt P30542); assay: Displacement of [3H]DPCPX from human adenosine A1 receptor expressed in CHO cell membranes at 1 uM incubated for 60 mins by scintillation counting method
T2 sequence (whole entry): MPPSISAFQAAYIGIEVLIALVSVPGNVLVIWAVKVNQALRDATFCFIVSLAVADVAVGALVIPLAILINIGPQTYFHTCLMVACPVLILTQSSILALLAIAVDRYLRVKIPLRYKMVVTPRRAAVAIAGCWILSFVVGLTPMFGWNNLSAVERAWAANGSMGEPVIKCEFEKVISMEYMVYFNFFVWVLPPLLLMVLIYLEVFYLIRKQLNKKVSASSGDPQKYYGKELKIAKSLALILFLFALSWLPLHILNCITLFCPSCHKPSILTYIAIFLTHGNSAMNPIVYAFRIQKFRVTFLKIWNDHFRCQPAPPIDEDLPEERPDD

[3] = molecular target: T3, Adenosine receptor A2b (Homo sapiens) (UniProt P29275); assay: Displacement of [3H]DPCPX from human adenosine A2B receptor expressed in HEK293 cell membranes at 1 uM incubated for 30 mins by scintillation counting method
T3 sequence (whole entry): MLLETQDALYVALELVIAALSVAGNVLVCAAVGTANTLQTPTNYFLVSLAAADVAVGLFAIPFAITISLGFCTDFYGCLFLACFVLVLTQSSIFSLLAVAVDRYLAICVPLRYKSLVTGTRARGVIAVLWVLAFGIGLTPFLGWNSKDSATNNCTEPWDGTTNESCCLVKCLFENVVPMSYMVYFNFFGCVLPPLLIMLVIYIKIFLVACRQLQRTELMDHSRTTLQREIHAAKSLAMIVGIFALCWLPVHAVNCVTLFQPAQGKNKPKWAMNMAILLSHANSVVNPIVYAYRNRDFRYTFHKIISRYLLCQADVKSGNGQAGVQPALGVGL

[4] = molecular target: Adenosine receptor A2a (Homo sapiens) (UniProt P29274); assay: Displacement of [3H]ZM2421385 from adenosine A2A receptor expressed in human HeLa cell membranes at 1 uM incubated for 30 mins by scintillation counting method
Chain of Adenosine receptor A2a (Homo sapiens) (P29274 whole entry): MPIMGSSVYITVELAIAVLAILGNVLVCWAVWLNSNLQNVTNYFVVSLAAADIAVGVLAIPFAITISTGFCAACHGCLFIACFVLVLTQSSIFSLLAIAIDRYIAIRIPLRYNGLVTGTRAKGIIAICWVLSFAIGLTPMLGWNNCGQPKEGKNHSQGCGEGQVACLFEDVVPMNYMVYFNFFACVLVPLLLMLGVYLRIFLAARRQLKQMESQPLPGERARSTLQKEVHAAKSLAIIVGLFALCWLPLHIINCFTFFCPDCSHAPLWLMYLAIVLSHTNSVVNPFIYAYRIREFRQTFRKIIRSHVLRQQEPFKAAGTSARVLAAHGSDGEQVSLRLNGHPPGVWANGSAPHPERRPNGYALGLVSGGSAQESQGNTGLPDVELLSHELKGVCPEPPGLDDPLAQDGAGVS

## CC1=C(C(=O)OC(C)C)[C@H](c2ccco2)NC(=S)N1
[1]
  inhibition: 2%
[2]
  inhibition: 10%
[3]
  inhibition: 12%
[4]
  inhibition: 6%

## CCOC(=O)C1=C(C)NC(=O)N[C@H]1c1ccsc1
[1]
  inhibition: 3%
[2]
  inhibition: 5%
[3]
  inhibition: 19%
[4]
  inhibition: 21%

## CC1=C(C(=O)OC(C)(C)C)C(c2ccco2)NC(=O)N1C (racemic)
[1]
  inhibition: 54%
[2]
  inhibition: 44%
[3]
  inhibition: 26%
[4]
  inhibition: 20%

## CC1=C(C(=O)OC(C)(C)C)C(c2ccco2)NC(=S)N1 (racemic)
[1]
  inhibition: 9%
[2]
  inhibition: 3%
[3]
  inhibition: 9%
[4]
  inhibition: 1%

## CC1=C(C(=O)OC(C)(C)C)C(c2cccs2)NC(=O)N1 (racemic)
[1]
  inhibition: 7%
[2]
  inhibition: 26%
[3]
  inhibition: 38%
[4]
  inhibition: 10%

## CC1=C(C(=O)OC(C)(C)C)C(c2cccs2)NC(=O)N1C (racemic)
[1]
  inhibition: 22%
[2]
  inhibition: 18%
[3]
  inhibition: 24%
[4]
  inhibition: 12%

## CC1=C(C(=O)OC(C)(C)C)C(c2cccs2)NC(=S)N1 (racemic)
[1]
  inhibition: 22%
[2]
  inhibition: 22%
[3]
  inhibition: 26%
[4]
  inhibition: 7%

## CC1=C(C(=O)OC(C)(C)C)C(c2ccoc2)NC(=O)N1C (racemic)
[1]
  inhibition: 12%
[2]
  inhibition: 21%
[3]
  inhibition: 16%
[4]
  inhibition: 16%

## CC1=C(C(=O)OC(C)(C)C)C(c2ccsc2)NC(=O)N1 (racemic)
[1]
  inhibition: 1%
[2]
  inhibition: 15%
[3]; filed as antagonist
  inhibition: 47%
[4]
  inhibition: 5%

## CC1=C(C(=O)OC(C)(C)C)C(c2ccsc2)NC(=S)N1 (racemic)
[1]
  inhibition: 16%
[2]
  inhibition: 16%
[3]
  inhibition: 26%
[4]
  inhibition: 22%

## CC1=C(C(=O)OC(C)C)C(c2ccco2)NC(=O)N1C (racemic)
[4]
  inhibition: 37%

## CC1=C(C(=O)OC(C)C)C(c2cccs2)NC(=O)N1C (racemic)
[1]
  inhibition: 17%

## CC1=C(C(=O)OC(C)C)C(c2ccoc2)NC(=O)N1C (racemic)
[3]
  inhibition: 37%

## CC1=C(C(=O)OC(C)C)C(c2ccsc2)NC(=O)N1C (racemic)
[2]
  inhibition: 35%
[3]; filed as antagonist
  inhibition: 51%
[4]
  inhibition: 22%

## CC1=C(C(=O)OCC(C)C)C(c2ccco2)NC(=O)N1C (racemic)
[1]
  inhibition: 23%
[2]
  inhibition: 13%
[3]
  inhibition: 4%
[4]
  inhibition: 3%

## CC1=C(C(=O)OCC(C)C)C(c2ccco2)NC(=S)N1 (racemic)
[1]
  inhibition: 10%
[2]
  inhibition: 7%
[3]
  inhibition: 18%
[4]
  inhibition: 30%

## CC1=C(C(=O)OCC(C)C)C(c2cccs2)NC(=O)N1C (racemic)
[1]
  inhibition: 5%
[2]
  inhibition: 9%
[3]
  inhibition: 2%
[4]
  inhibition: 1%

## CC1=C(C(=O)OCC(C)C)C(c2cccs2)NC(S)=N1 (racemic)
[1]
  inhibition: 4%
[2]
  inhibition: 1%
[3]
  inhibition: 12%
[4]
  inhibition: 2%

## CC1=C(C(=O)OCC(C)C)C(c2ccoc2)NC(=O)N1C (racemic)
[1]
  inhibition: 16%
[2]
  inhibition: 4%
[3]
  inhibition: 1%
[4]
  inhibition: 4%

## CC1=C(C(=O)OCC(C)C)C(c2ccoc2)NC(=S)N1 (racemic)
[1]
  inhibition: 1%
[2]
  inhibition: 12%
[3]
  inhibition: 1%
[4]
  inhibition: 35%

## CC1=C(C(=O)OCC(C)C)C(c2ccsc2)NC(=S)N1 (racemic)
[1]
  inhibition: 2%
[2]
  inhibition: 8%
[3]
  inhibition: 15%
[4]
  inhibition: 1%

## CC1=C(C(=O)OCc2ccccc2)C(c2ccco2)NC(=S)N1 (racemic)
[1]
  inhibition: 4%
[2]
  inhibition: 32%
[3]; filed as antagonist
  inhibition: 41%
[4]
  inhibition: 12%

## CC1=C(C(=O)OCc2ccccc2)C(c2cccs2)NC(=O)N1C (racemic)
[1]
  inhibition: 18%
[2]
  inhibition: 50%
[3]; filed as antagonist
  inhibition: 50%
[4]
  inhibition: 3%

## CC1=C(C(=O)OCc2ccccc2)C(c2cccs2)NC(=S)N1 (racemic)
[1]
  inhibition: 24%
[2]
  inhibition: 34%
[3]; filed as antagonist
  inhibition: 45%
[4]
  inhibition: 63%

## CC1=C(C(=O)OCc2ccccc2)C(c2ccoc2)NC(=O)N1C (racemic)
[1]
  inhibition: 25%
[2]
  inhibition: 51%
[3]; filed as antagonist
  inhibition: 49%
[4]
  inhibition: 37%

## CC1=C(C(=O)OCc2ccccc2)C(c2ccoc2)NC(=S)N1 (racemic)
[1]
  inhibition: 20%
[2]
  inhibition: 25%
[3]
  inhibition: 36%
[4]
  inhibition: 16%

## CC1=C(C(=O)OCc2ccccc2)C(c2ccsc2)NC(=O)N1 (racemic)
[1]
  inhibition: 25%
[2]
  inhibition: 57%
[3]; filed as antagonist
  inhibition: 44%
[4]
  inhibition: 21%

## CC1=C(C(=O)OCc2ccccc2)C(c2ccsc2)NC(=S)N1 (racemic)
[1]
  inhibition: 2%
[2]
  inhibition: 3%
[3]
  inhibition: 10%
[4]
  inhibition: 16%

## CCCOC(=O)C1=C(C)N(C)C(=O)NC1c1ccco1 (racemic)
[1]
  inhibition: 8%
[2]
  inhibition: 3%
[3]
  inhibition: 23%
[4]
  inhibition: 2%

## CCCOC(=O)C1=C(C)N(C)C(=O)NC1c1cccs1 (racemic)
[1]
  inhibition: 4%
[2]
  inhibition: 9%
[3]
  inhibition: 1%
[4]
  inhibition: 1%

## CCCOC(=O)C1=C(C)N(C)C(=O)NC1c1ccoc1 (racemic)
[1]
  inhibition: 16%
[2]
  inhibition: 1%
[3]
  inhibition: 2%
[4]
  inhibition: 1%

## CCCOC(=O)C1=C(C)NC(=O)NC1c1ccco1 (racemic)
[1]
  inhibition: 3%

## CCCOC(=O)C1=C(C)NC(=S)NC1c1ccco1 (racemic)
[1]
  inhibition: 1%
[2]
  inhibition: 1%
[3]; filed as antagonist
  inhibition: 46%
[4]
  inhibition: 2%

## CCCOC(=O)C1=C(C)NC(=S)NC1c1cccs1 (racemic)
[1]
  inhibition: 10%
[2]
  inhibition: 7%
[3]
  inhibition: 3%
[4]
  inhibition: 1%

## CCCOC(=O)C1=C(C)NC(=S)NC1c1ccoc1 (racemic)
[1]
  inhibition: 3%
[2]
  inhibition: 4%
[3]; filed as antagonist
  inhibition: 45%
[4]
  inhibition: 2%

## CCCOC(=O)C1=C(C)NC(=S)NC1c1ccsc1 (racemic)
[1]
  inhibition: 1%
[2]
  inhibition: 5%
[3]
  inhibition: 26%
[4]
  inhibition: 1%

## CCOC(=O)C1=C(C)N(C)C(=O)NC1c1ccco1 (racemic)
[4]
  inhibition: 1%

## CCOC(=O)C1=C(C)N(C)C(=O)NC1c1cccs1 (racemic)
[1]
  inhibition: 2%
[2]
  inhibition: 1%
[4]
  inhibition: 1%

## CCOC(=O)C1=C(C)N(C)C(=O)NC1c1ccsc1 (racemic)
[2]
  inhibition: 32%
[3]; filed as antagonist
  inhibition: 53%
[4]
  inhibition: 23%

## CCOC(=O)C1=C(C)NC(=O)NC1c1cccs1 (racemic)
[3]; filed as antagonist
  inhibition: 41%

## COC(=O)C1=C(C)N(C)C(=O)NC1c1ccco1 (racemic)
[1]
  inhibition: 9%
[2]
  inhibition: 45%
[3]
  inhibition: 31%
[4]
  inhibition: 1%

## COC(=O)C1=C(C)N(C)C(=O)NC1c1cccs1 (racemic)
[1]
  inhibition: 15%
[2]
  inhibition: 30%
[3]
  inhibition: 17%
[4]
  inhibition: 49%

## COC(=O)C1=C(C)N(C)C(=O)NC1c1ccoc1 (racemic)
[1]
  inhibition: 7%
[2]
  inhibition: 15%
[3]
  inhibition: 7%
[4]
  inhibition: 5%

## COC(=O)C1=C(C)NC(=O)NC1c1cccs1 (racemic)
[1]
  inhibition: 3%
[2]
  inhibition: 6%
[3]
  inhibition: 19%
[4]
  inhibition: 1%

## COC(=O)C1=C(C)NC(=O)NC1c1ccoc1 (racemic)
[1]
  inhibition: 2%
[2]
  inhibition: 8%
[3]; filed as antagonist
  inhibition: 42%
[4]
  inhibition: 3%

## COC(=O)C1=C(C)NC(=O)NC1c1ccsc1 (racemic)
[1]
  inhibition: 3%
[2]
  inhibition: 7%
[3]
  inhibition: 36%
[4]
  inhibition: 2%

## COC(=O)C1=C(C)NC(=S)NC1c1cccs1 (racemic)
[1]
  inhibition: 1%
[2]
  inhibition: 1%
[3]
  inhibition: 10%
[4]
  inhibition: 1%

## COC(=O)C1=C(C)NC(=S)NC1c1ccoc1 (racemic)
[1]
  inhibition: 3%
[2]
  inhibition: 25%
[3]; filed as antagonist
  inhibition: 48%
[4]
  inhibition: 1%

## COC(=O)C1=C(C)NC(=S)NC1c1ccsc1 (racemic)
[1]
  inhibition: 3%
[2]
  inhibition: 3%
[3]
  inhibition: 38%
[4]
  inhibition: 1%
